# Measurements reported in ChEMBL document CHEMBL2311362, “Fragment-based discovery of novel and selective mPGES-1 inhibitors Part 1: identification of sulfonamido-1,2,3-triazole-4,5-dicarboxylic acid” (Bioorg Med Chem Lett, 2013).
# Calls of active or inactive are those of the source. The rule behind the calls is not given here.
# Tests used:
# Prostaglandin E synthase = molecular target: T1, Prostaglandin E synthase (Homo sapiens, UniProt O14684); test: Inhibition of mPGES1 (unknown origin) using PGH2 as substrate incubated for 30 mins prior to substrate addition by PGH2-coupled spectrophotometric analysis
# T1 sequence (O14684 whole entry): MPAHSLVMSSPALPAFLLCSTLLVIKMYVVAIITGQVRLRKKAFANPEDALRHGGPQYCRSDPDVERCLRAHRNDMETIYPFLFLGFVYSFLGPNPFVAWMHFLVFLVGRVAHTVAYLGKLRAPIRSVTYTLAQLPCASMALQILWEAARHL
# In short: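 Two-enzyme coupled assay. 110 nM mPGES-1 and 220 nM 15-PGDH in 200 µL buffer (50 mM Tris-HCl pH 7.5, 50 µM PMA, 2 mM reduced glutathione, 1 mM NAD+, 0.1 mM DTT), compound added in 1 µL DMSO, preincubated 30 min. Started with cold PGH2 (14 µM final). NADH read by fluorescence, excitation 340 nm, emission 468 nm. IC50 from varying concentrations.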
# [1] = molecular target: T2, Prostaglandin E synthase (Homo sapiens) (UniProt O14684); test: Inhibition of human recombinant mPGES1 using PGH2 as substrate at 10 uM incubated for 5 mins prior to substrate addition measured after 5 mins by HPLC analysis in presence of triton-X-100
# T2 sequence (whole entry): T1 sequence (O14684 whole entry)
# In short: (§1)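 mPGES-1 inhibition measured at 10 µM test compound, run with and without 0.1% Triton X-100, following a previously published protocol. Reported as % inhibition.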
# [2] = molecular target: T2, Prostaglandin E synthase (Homo sapiens); test: Inhibition of human recombinant mPGES1 using PGH2 as substrate at 10 uM incubated for 5 mins prior to substrate addition measured after 5 mins by HPLC analysis; in short: as §1
# [3] = molecular target: T3, Prostaglandin G/H synthase 1 (Ovis aries) (UniProt P05979); test: Inhibition of ovine COX1 using PGH2 as substrate at 1 mM incubated for 10 mins prior to substrate addition measured for 2 mins by enzyme immunoassay; settings: in the assay text read “arachidonic acid” for “PGH2”
# T3 sequence (whole entry): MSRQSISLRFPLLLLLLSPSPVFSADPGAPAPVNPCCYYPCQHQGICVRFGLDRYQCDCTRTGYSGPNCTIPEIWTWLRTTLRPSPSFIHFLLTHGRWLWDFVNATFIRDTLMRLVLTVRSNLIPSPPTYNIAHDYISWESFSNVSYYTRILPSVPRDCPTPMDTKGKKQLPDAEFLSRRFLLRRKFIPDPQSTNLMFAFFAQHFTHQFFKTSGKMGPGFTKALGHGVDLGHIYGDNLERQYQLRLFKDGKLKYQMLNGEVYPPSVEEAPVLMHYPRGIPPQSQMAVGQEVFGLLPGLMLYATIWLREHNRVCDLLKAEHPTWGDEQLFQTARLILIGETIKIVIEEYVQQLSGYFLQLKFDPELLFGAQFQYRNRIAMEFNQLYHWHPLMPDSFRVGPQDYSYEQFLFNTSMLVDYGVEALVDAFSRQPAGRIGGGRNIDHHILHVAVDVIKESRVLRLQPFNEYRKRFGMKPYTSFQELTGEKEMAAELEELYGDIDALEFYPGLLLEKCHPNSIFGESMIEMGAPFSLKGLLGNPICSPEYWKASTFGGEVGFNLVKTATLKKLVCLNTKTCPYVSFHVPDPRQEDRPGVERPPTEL
# In short: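 COX-1 (purified ovine) or COX-2 (purified human recombinant) preincubated with test compound 10 min at 37 °C, then tested at 1 mM. Prostanoid product quantified by enzyme immunoassay with a broadly specific antibody that binds all major prostaglandins (COX inhibitor screening kit).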
# [4] = molecular target: T2, Prostaglandin E synthase (Homo sapiens); test: Ratio of MK886 IC50 to compound IC50 for mPGES1 (unknown origin)
# [5] = Selectivity index, ratio of IC50 for ovine COX1 to IC50 for mPGES1 (unknown origin)
# [6] = molecular target: T4, Prostaglandin G/H synthase 2 (Homo sapiens) (UniProt P35354); test: Inhibition of human recombinant COX2 using arachidonic acid as substrate at 1 mM incubated for 10 mins prior to substrate addition measured for 2 mins by enzyme immunoassay
# T4 sequence (whole entry): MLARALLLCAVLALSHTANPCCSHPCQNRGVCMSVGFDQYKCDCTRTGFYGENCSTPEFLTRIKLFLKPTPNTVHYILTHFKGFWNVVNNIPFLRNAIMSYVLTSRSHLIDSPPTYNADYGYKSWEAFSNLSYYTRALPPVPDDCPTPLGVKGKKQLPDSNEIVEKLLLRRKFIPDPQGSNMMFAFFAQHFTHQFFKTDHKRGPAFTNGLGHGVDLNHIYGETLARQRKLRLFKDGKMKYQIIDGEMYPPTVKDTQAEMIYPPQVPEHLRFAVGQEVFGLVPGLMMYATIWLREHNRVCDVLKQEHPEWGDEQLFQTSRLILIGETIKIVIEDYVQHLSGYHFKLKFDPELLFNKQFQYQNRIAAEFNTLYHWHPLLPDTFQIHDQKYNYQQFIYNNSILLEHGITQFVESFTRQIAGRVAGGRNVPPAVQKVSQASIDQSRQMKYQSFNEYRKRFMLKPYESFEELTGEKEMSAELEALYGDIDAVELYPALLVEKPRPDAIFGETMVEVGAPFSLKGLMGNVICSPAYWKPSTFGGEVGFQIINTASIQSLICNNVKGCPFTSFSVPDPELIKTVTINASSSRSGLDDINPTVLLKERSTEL
# [7] = Inhibition of rat mPGES1 expressed in CHOK21 cells using [3H]PGH2 as substrate by radio-HPLC analysis; format: cell-based
IC50 (Prostaglandin E synthase) [µM],SMILES,also measured
10.3,CS(=O)(=O)NCCn1nnc(C(=O)O)c1C(=O)O,–
6.9,Cc1ccc(S(=O)(=O)NCn2nnc(C(=O)O)c2C(=O)O)cc1,–
4.2,Cc1ccc(S(=O)(=O)NCCn2nnc(C(=O)O)c2C(=O)O)cc1,–
1.1,O=C(O)c1nnn(CCN(c2ccccc2)S(=O)(=O)c2ccccc2)c1C(=O)O,inhibition [1]: 18.1%; inhibition [2]: 69.1%; inhibition [3]: 50%; Ratio IC50 [4]: 3.5; Ratio IC50 [5]: 1000; inhibition [6]: inactive
6.3,Cc1ccc(S(=O)(=O)NCCCn2nnc(C(=O)O)c2C(=O)O)cc1,–
–,CC(C)c1ccc2c(c1)c(SC(C)(C)C)c(CC(C)(C)C(=O)O)n2Cc1ccc(Cl)cc1,IC50 [7]: 3.2 µM
4.4,O=C(O)c1nnn(CCNS(=O)(=O)c2cccc(C(F)(F)F)c2)c1C(=O)O,–
3.8,CCCN(CCn1nnc(C(=O)O)c1C(=O)O)S(=O)(=O)c1ccc(C)cc1,–
9.7,CCS(=O)(=O)NCCn1nnc(C(=O)O)c1C(=O)O,–
23.3,NC(=O)c1nnn(CCNS(=O)(=O)c2ccccc2)c1C(N)=O,–
12.9,COC(=O)c1nnn(CCNS(=O)(=O)c2ccccc2)c1C(=O)OC,–
4,CN(CCn1nnc(C(=O)O)c1C(=O)O)S(=O)(=O)c1ccccc1,–
3.3,O=C(O)c1nnn(CCNS(=O)(=O)c2ccccc2C(F)(F)F)c1C(=O)O,–
4.1,O=C(O)c1nnn(CCNS(=O)(=O)c2ccccc2)c1C(=O)O,–
